Data on nine compounds can be found in PMC6045484 (ACS Omega, 2018).

Data set [1] has as its system P. falciparum (W2). The data set is described as follows: in vitro antimalarial activity, plasmodial LDH. The format is cell-based, Plasmodium falciparum. Particulars: Plasmodium falciparum, W2, 72 h, read-out: P. falciparum (W2) IC50, CQ-resistant W2 strain, 72 h. Put shortly:
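P. falciparum-infected erythrocytes (2% parasitemia, 2% hematocrit) in RPMI 1640 with 10% human serum and 60 μg/mL amikacin. Exposed to test compound dilutions for 72 h at 37 °C under 90% N2/5% O2/5% CO2. LDH measured with Malstat reagent (30 min, room temperature), then NBT/PES for 1 h in the dark, stopped with 5% acetic acid, read at 650 nm. IC50 from dose-response curves.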

Data set [2] deals with L. donovani promastigotes. The data set is described as follows: in vitro antileishmanial activity, alamarBlue assay. The data set is classed as cell-based, Leishmania donovani. The conditions noted are these: 48 h; for IC50: read-out: L. donovani IC50, promastigotes, 48 h.
The test system of data set [3] is C. neoformans ATCC90113. The data set is described as follows: in vitro antifungal activity. The format is cell-based, Cryptococcus neoformans. Particulars: Cryptococcus neoformans; for IC50: ATCC90113, read-out: C. neoformans IC50; for MFC: ATCC90113, read-out: C. neoformans MFC; for MIC: ATCC90113, read-out: C. neoformans MIC. Put shortly: (§1)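 Modified NCCLS broth method in Sabouraud dextrose. Inoculum set by OD630 to 1.5 × 10^3 CFU/mL. Test compound serially diluted in 20% DMSO/saline, duplicate wells, up to 20 μg/mL. Incubated 70–74 h at 35 °C; 530 nm read before and after. IC50 is 50% growth inhibition; MIC is no detectable growth. MFC from clear wells subcultured on agar. Amphotericin B control.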

For data set [4], the system named is C. albicans ATCC90028. Put plainly: in vitro antifungal activity. The conditions noted are these: Candida albicans; for IC50: ATCC90028, read-out: C. albicans IC50; for MFC: ATCC90028, read-out: C. albicans MFC; for MIC: ATCC90028, read-out: C. albicans MIC. The data set is classed as cell-based, Candida albicans. Put shortly:
as §1

Data set [5] has as its system A. fumigatus ATCC 90906. The data set is described as follows: in vitro antifungal activity. The data set is classed as cell-based, Aspergillus fumigatus. Particulars: Aspergillus fumigatus; for IC50: ATCC90906, read-out: A. fumigatus IC50; for MFC: ATCC90906, read-out: A. fumigatus MFC; for MIC: ATCC90906, read-out: A. fumigatus MIC. Put shortly: as §1
The test system of data set [6] is M. intracellulare (ATCC23068). Put plainly: in vitro antibacterial activity, modified alamarBlue procedure. The format is cell-based, Mycobacterium intracellulare. The conditions noted are these: Mycobacterium intracellulare; for IC50: ATCC23068, read-out: IC50 (concentration that affords 50% growth inhibition), M. intracellulare; for MBC: ATCC23068, read-out: MBC (minimum bactericidal concentration), M. intracellulare; for MIC: ATCC23068, read-out: MIC, M. intracellulare. Put shortly: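 Modified alamarBlue microplate method. Test compound serially diluted in 20% DMSO/saline, duplicate wells, up to 20 μg/mL. Inoculum 2.0 × 10^6 CFU/mL in Middlebrook 7H9 with OADC, pH 7.3, containing 5% alamarBlue. Incubated 70–74 h at 37 °C, 10% CO2; fluorescence 544ex/590em read before and after. MIC: no blue-to-pink change. MBC by subculturing blue wells on agar. Ciprofloxacin control.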
(In general: The colour change of resazurin is a common sign of viable cells or microbes.)

Data set [7] deals with MRSA (ATCC33591). Put plainly: in vitro antibacterial activity. The data set is classed as cell-based, methicillin-resistant Staphylococcus aureus. The conditions noted are these: Staphylococcus aureus, ATCC33591|MRSA, read-out: MIC, MRSA. The method in brief: (§2)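 Test compound serially diluted in 20% DMSO/saline and plated in duplicate, up to 20 μg/mL. Inoculum in cation-adjusted Mueller–Hinton broth, pH 7.3, set by OD630 to 5 × 10^5 CFU/mL. Incubated 16–20 h at 35 °C; 530 nm read before and after. IC50 is 50% growth inhibition; MIC is no detectable growth. MBC from clear wells subcultured on agar. Ciprofloxacin control.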

Data set [8] concerns SA (ATCC29213). The data set is described as follows: in vitro antibacterial activity. The data set is classed as cell-based. Particulars: Staphylococcus aureus; for IC50: ATCC29213, read-out: IC50 (concentration that affords 50% growth inhibition), SA; for MBC: ATCC29213, read-out: MBC (minimum bactericidal concentration), SA; for MIC: ATCC29213, read-out: MIC, SA. The method in brief: as §2

In data set [9] the test system is SK-MEL, KB, BT-549, SK-OV-3, VERO and LLC-PK1 cells. Put plainly: cytotoxicity, neutral red uptake assay. The conditions noted are these: highest test concentration 4760 ng/mL. The data set is classed as cell-based, mammalian. Put shortly: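 Cells seeded at 25 000/well and allowed 24 h to reach confluence. Test compound was then added and incubated 48 h. Viable cells were counted by a modified neutral red uptake method. The panel was four human cancer lines and two noncancerous mammalian kidney lines. Doxorubicin served as positive control and DMSO as negative control.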

In data set [10] the test system is P. falciparum (D6). Put plainly: in vitro antimalarial activity, plasmodial LDH. The format is cell-based, Plasmodium falciparum. The conditions noted are these: Plasmodium falciparum, D6, 72 h, read-out: P. falciparum (D6) IC50.

The structures appear in SMILES notation. ≈ marks a conversion by molar mass, not a printed value. Where only a bound is given, the exact number is not on record here.

As to `C[C@@H]1CC[C@H]2[C@@H](C)C(=O)O[C@@H]3O[C@@]4(C)CC[C@@H]1[C@]32OO4` [ART, artemisinin, reference compound], the IC50 in data set [1] was found to be 0.009 µg/mL (≈ 0.0319 µM).

For `C[C@@H]1[C@H](O)[C@@H](C)/C=C/C=C/C=C/C=C/C=C/C=C/C=C/[C@H](O[C@@H]2O[C@H](C)[C@@H](O)[C@H](N)[C@@H]2O)C[C@@H]2O[C@](O)(C[C@@H](O)C[C@@H](O)[C@H](O)CC[C@@H](O)C[C@@H](O)CC(=O)O[C@H]1C)C[C@H](O)[C@H]2C(=O)O` [amphotericin B (AMP), amphotericin B, reference compound], the IC50 turned out to be 0.1 µg/mL (≈ 0.108 µM) in data set [2] (Leishmania donovani), 0.3 µg/mL (≈ 0.325 µM) in data set [3], 0.17 µg/mL (≈ 0.184 µM) in [4] and 0.68 µg/mL (≈ 0.736 µM) in data set [5]. Moreover, the IC90 in data set [2] (Leishmania donovani, read-out: L. donovani IC90, promastigotes, 48 h) turned out to be 0.3 µg/mL (≈ 0.325 µM). Further, the results for the MFC in data set [3], in data set [4] and in data set [5] were 0.63 µg/mL (≈ 0.682 µM), 1.25 µg/mL (≈ 1.35 µM) and 2.5 µg/mL (≈ 2.71 µM), respectively. Besides, the minimum inhibitory concentration (MIC) is 0.63 µg/mL (≈ 0.682 µM) in data set [3], 0.63 µg/mL (≈ 0.682 µM) in data set [4] and 1.25 µg/mL (≈ 1.35 µM) in data set [5].

Consider `O=C(O)c1cn(C2CC2)c2cc(N3CCNCC3)c(F)cc2c1=O` [ciprofloxacin, reference compound], for which the results for the IC50 in [6] and in data set [8] were 0.28 µg/mL (≈ 0.845 µM) and 0.13 µg/mL (≈ 0.392 µM), respectively. The MBC in [6] and in [8] was 1 µg/mL (≈ 3.02 µM) throughout. The MIC in data set [6] stood at 0.5 µg/mL (≈ 1.51 µM); in data set [7], 0.25 µg/mL (≈ 0.754 µM); in data set [8] it was 0.5 µg/mL (≈ 1.51 µM).

`CCCCOc1c(OC)cc(NC(C)CCCN)c2nc(C(C)(C)C)ccc12` (centres unmarked) [compound 45, N^4-(5-Butoxy-2-tert-butyl-6-methoxyquinolin-8-yl)pentane-1,4-diamine]: the IC50 is greater than 20 µg/mL in data set [3]; greater than 20 µg/mL in data set [6]; greater than 20 µg/mL in data set [4]; greater than 20 µg/mL in data set [5]; greater than 20 µg/mL in [8]; 3.3 µg/mL (≈ 8.51 µM) in [1]. In addition, the IC50 in [10] is greater than 4.76 µg/mL. Besides, the MFC in [3], in data set [4] and in [5] was greater than 20 µg/mL in each case. In addition, the MIC in [3], in [6], in data set [4], in [7], in data set [5] and in [8] was greater than 20 µg/mL throughout. The MBC in [6] and in [8] was greater than 20 µg/mL throughout. Besides, in data set [9], the “cytotoxicity CTX” value was “NC (NC, not cytotoxic up to 4760 ng/mL (4.76 μg/mL))”.

With `CCCCOc1c(OC)cc(NC(C)CCCNC(=O)C(N)CCCCN)c2nc(C(C)(C)C)ccc12` (centres unmarked) [compound 90, 2,6-Diamino-N-(4-(5-butoxy-2-tert-butyl-6-methoxyquinolin-8-ylamino)pentyl)-hexanamide], the IC50 in [3] was greater than 20 µg/mL; in [6], greater than 20 µg/mL; in [4] it was greater than 20 µg/mL; in [5] it was greater than 20 µg/mL; in [8], greater than 20 µg/mL; in data set [1] it was 2.9 µg/mL (≈ 5.62 µM). Further, the IC50 in data set [10] was found to be 4.7 µg/mL (≈ 9.11 µM). The MFC in data set [3], in data set [4] and in data set [5] was greater than 20 µg/mL throughout. For the same compound, the MIC in data set [3], in [6], in [4], in data set [7], in [5] and in [8] was greater than 20 µg/mL throughout. Also, the MBC in data set [6] and in data set [8] was greater than 20 µg/mL each time. Besides, the “cytotoxicity CTX” value in data set [9] is on record as “NC (NC, not cytotoxic up to 4760 ng/mL (4.76 μg/mL))”.

Regarding `CCCCOc1c(OC)cc(NC(C)CCCNC(=O)C(N)CCCN)c2nc(C(C)(C)C)ccc12` (centres unmarked) [compound 91, 2,5-Diamino-N-(4-(5-butoxy-2-tert-butyl-6-methoxyquinolin-8-ylamino)pentyl)-pentanamide], the IC50 in data set [3] was greater than 20 µg/mL; in data set [6], greater than 20 µg/mL; in data set [4] it was greater than 20 µg/mL; in data set [5] it was greater than 20 µg/mL; in data set [8], greater than 20 µg/mL; in [1], 1.3 µg/mL (≈ 2.59 µM). Further, the IC50 in [10] was determined as 2.8 µg/mL (≈ 5.58 µM). Besides, the MFC in data set [3], in data set [4] and in data set [5] was greater than 20 µg/mL each time. Also, the MIC in data set [3], in data set [6], in data set [4], in data set [7], in data set [5] and in data set [8] was greater than 20 µg/mL each time. The MBC in data set [6] and in [8] was greater than 20 µg/mL throughout. In [9], the “cytotoxicity CTX” value is “NC (NC, not cytotoxic up to 4760 ng/mL (4.76 μg/mL))”.

With `CCCCCOc1c(OC)cc(NC(C)CCCNC(=O)C(N)CCCN)c2nc(C(C)(C)C)ccc12` (centres unmarked) [compound 93, 2,5-Diamino-N-(4-(2-tert-butyl-6-methoxy-5-(pentyloxy)quinolin-8-ylamino)-pentyl)pentanamide], the IC50 in data set [3] was 10.1 µg/mL (≈ 19.6 µM); in data set [6], 8.99 µg/mL (≈ 17.4 µM); in [4] it was greater than 20 µg/mL; in data set [5], greater than 20 µg/mL; in [8] it was greater than 20 µg/mL; in data set [1], 0.87 µg/mL (≈ 1.69 µM). Besides, the IC50 in [10] amounted to 1 µg/mL (≈ 1.94 µM). The MFC in [3], in [4] and in [5] was greater than 20 µg/mL in each case. Further, the MIC in [3], in data set [6], in data set [4], in data set [7], in data set [5] and in data set [8] was greater than 20 µg/mL throughout. The MBC in [6] and in data set [8] was greater than 20 µg/mL throughout. The “cytotoxicity CTX” value in data set [9] was “NC (NC, not cytotoxic up to 4760 ng/mL (4.76 μg/mL))”.

With `CCCCCCOc1c(OC)cc(NC(C)CCCNC(=O)C(N)CCCN)c2nc(C(C)(C)C)ccc12` (centres unmarked) [compound 100, 2,5-Diamino-N-(4-(2-tert-butyl-5-(hexyloxy)-6-methoxyquinolin-8-ylamino)-pentyl)pentanamide], the IC50 in data set [3] is greater than 20 µg/mL; in data set [6], 9.34 µg/mL (≈ 17.6 µM); in data set [4], greater than 20 µg/mL; in [5], greater than 20 µg/mL; in [8], greater than 20 µg/mL; in [1], 0.73 µg/mL (≈ 1.38 µM). The IC50 in [10] worked out at 0.86 µg/mL (≈ 1.62 µM). The MFC in data set [3], in [4] and in data set [5] was greater than 20 µg/mL in each case. Besides, the MIC in data set [3], in data set [6], in data set [4], in data set [7], in [5] and in data set [8] was greater than 20 µg/mL each time. For the same compound, the MBC in data set [6] and in data set [8] was greater than 20 µg/mL in each case. Further, the “cytotoxicity CTX” value in data set [9] is recorded as “NC (NC, not cytotoxic up to 4760 ng/mL (4.76 μg/mL))”.

`N=C(N)c1ccc(OCCCCCOc2ccc(C(=N)N)cc2)cc1` [pentamidine, reference compound]: the IC50 in data set [2] (Leishmania donovani) was 1.4 µg/mL (≈ 4.11 µM). The “L. donovani IC50” value in [2] (promastigotes) is 1.1 µg/mL.

A word on the IC90: it is the point of the concentration-response curve where the effect stands at 90%. The term MFC denotes the lowest tested concentration that kills the fungus rather than only halting it. As usually defined, the MIC is the least concentration at which growth counts as inhibited.
